Measurements: ChEMBL document CHEMBL1125885, “Dopamine autoreceptor agonists as potential antipsychotics. 3.6-Propyl-4,5,5a,6,7,8-hexahydrothiazolo[4,5-f]quinolin-2-amine” (J Med Chem, 1991)
Blank lines part the entries; values can stand above or below the compound they belong to.

Assays:
Mus musculus = experiment: Effective dose required to inhibit the Locomotor activity in mouse after ip administration.; format: functional
D(1A) dopamine receptor = D(1A) dopamine receptor (Rattus norvegicus, UniProt P18901); experiment: In vitro binding affinity towards dopamine receptor D1 in rat striatal membrane using [3H]-SCH- 23390; format: cell membranes, Striatum
Procedure, shortened: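 Dopamine D1 binding in rat striatal membranes with the selective D1 antagonist [3H]SCH23390. IC50 comes from four or five compound concentrations, each run in triplicate, fitted by nonlinear regression.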

Rattus norvegicus [1] = experiment: Effective dose required to inhibit the Locomotor activity in Rat after po administration.; format: functional
[2] = biological target: D(2) dopamine receptor (Rattus norvegicus) (UniProt P61169); experiment: Compound at 10E-5 M was tested in vitro for binding affinity towards dopamine receptor D2 in rat striatal membrane by using [3H]spiperone as radioligand; format: cell membranes; settings: Striatum
Rattus norvegicus [3] = experiment: Percentage inhibition of DA neural firing after administration the compound at a dose of 2.5 mg/Kg through ip route in rats.; format: functional; settings: for inhibition in vivo at 2.5 mg/kg: Rattus norvegicus, ip
D(2) dopamine receptor = D(2) dopamine receptor (Rattus norvegicus, UniProt P61169); experiment: Binding affinity towards dopamine receptor D2 in rat striatal membrane using [3H]spiperone; format: cell membranes, Striatum
Rattus norvegicus [4] = experiment: Effective dose required to inhibit the Locomotor activity in rat after po administration.; format: functional
Procedure, shortened: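 Inhibition of spontaneous locomotor activity in rats after oral dosing. ED50 is generated from four to six doses, with 5-12 animals per dose.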

Rattus norvegicus [5] = experiment: Effective dose for the reversal of the increase in DOPA levels in the striatum of GBL-treated rats after ip administration; format: functional
Procedure, shortened: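 Male Long-Evans rats got test compound ip 1 h before sacrifice, GBL 750 mg/kg ip 30 min before and NSD 1015 100 mg/kg ip 25 min before. Striatal DOPA was measured by HPLC with electrochemical detection, n = 4 or 5 rats. ED50 (95% CI) is the dose reversing the GBL-induced DOPA rise; percent reversal at a single test dose is given otherwise.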

[6] = Minimal effective oral dose that induced EPS signs in at least one squirrel monkey upon peroral administration.; format: functional, Cercopithecidae
Rattus norvegicus [7] = experiment: Dose to effect on Brain DOPA synthesis upon ip administration.; format: functional
Procedure, shortened: (§1)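 Rats were dosed with NSD 1015 at 100 mg/kg ip 25 min before sacrifice and received no GBL. Test compound was given ip 1 h before sacrifice. Striatal DOPA was measured by HPLC with electrochemical detection and expressed as percent of control, n = 4 rats. Significance was set at p < 0.05 vs control.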

Rattus norvegicus [8] = experiment: Values for the reversal of the increase in DOPA levels in the striatum of GBL-treated rats after ip administration; format: functional
Procedure, shortened: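 Male Long-Evans rats received test compound ip 1 h before sacrifice, GBL 750 mg/kg ip 30 min before, and NSD 1015 100 mg/kg ip 25 min before. Striatal DOPA was quantified by HPLC with electrochemical detection, n = 4 or 5 rats. ED50 (95% CI) is the dose reversing the GBL-induced DOPA rise.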

Rattus norvegicus [9] = experiment: Compound was tested for inhibition of locomotor activity after sc administration in rat; format: functional
Procedure, shortened: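 Spontaneous exploratory locomotor activity in rats after sc dosing. […] 5-12 animals were used per dose.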

Rattus norvegicus [10] = experiment: Compound was tested for stimulation of locomotor activity after sc administration in rat; format: functional
[11] = Compound was tested for inhibition of Sidman conditioned avoidance in squirrel monkeys upon peroral administration; format: functional; settings: po
Procedure, shortened: (§2)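 Sidman avoidance in squirrel monkeys with oral dosing. ED50 (95% CL) is derived from three doses, with four animals tested per dose.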

Rattus norvegicus [12] = species: Rattus norvegicus; experiment: Compound was tested for effect on brain DOPA synthesis in the striatum of NSD 1015 rat; format: functional; procedure, shortened: as §1
Rattus norvegicus [13] = experiment: Values for the reversal of the increase in DOPA levels in the striatum of GBL-treated rats after ip administration of 10 mg/Kg; format: functional
Procedure, shortened: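 Male Long-Evans rats were given the compound ip at 10 mg/kg 1 h before sacrifice. GBL (750 mg/kg ip) was given 30 min and NSD 1015 (100 mg/kg ip) 25 min before sacrifice. Striatal DOPA was measured by HPLC with electrochemical detection. The value is the percent reversal of the GBL-induced DOPA increase; n = 4 or 5 rats.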

Rattus norvegicus [14] = species: Rattus norvegicus; experiment: The compound was tested for effect on brain DOPA synthesis in the striatum of NSD 1015 rat; format: functional; procedure, shortened: as §1
[15] = Compound was tested for inhibition of Sidman conditioned avoidance in squirrel monkeys upon peroral administration.; format: functional; settings: Cercopithecidae, po; procedure, shortened: as §2
Rattus norvegicus [16] = experiment: Percentage inhibition of DA neural firing after administration the compound at a dose of 0.25 mg/kg through ip route in rats.; format: functional; settings: route intraperitoneal
[17] = Mus musculus, ip, read-out: ED50
[18] = Rattus norvegicus, po, read-out: ED50
[19] = Rattus norvegicus, sc, read-out: ED50

Sequence of D(1A) dopamine receptor (P18901 whole entry): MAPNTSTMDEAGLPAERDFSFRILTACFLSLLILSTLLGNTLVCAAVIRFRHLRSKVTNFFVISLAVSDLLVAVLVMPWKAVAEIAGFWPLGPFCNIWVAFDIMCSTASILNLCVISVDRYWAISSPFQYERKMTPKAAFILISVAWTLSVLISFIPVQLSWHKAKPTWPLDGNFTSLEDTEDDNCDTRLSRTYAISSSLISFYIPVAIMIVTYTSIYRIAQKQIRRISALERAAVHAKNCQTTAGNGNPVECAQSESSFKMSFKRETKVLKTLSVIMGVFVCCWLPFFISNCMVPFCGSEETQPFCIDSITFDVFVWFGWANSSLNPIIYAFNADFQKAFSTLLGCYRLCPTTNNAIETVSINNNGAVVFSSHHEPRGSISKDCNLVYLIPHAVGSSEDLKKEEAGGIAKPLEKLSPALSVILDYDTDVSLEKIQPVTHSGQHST
Sequence of D(2) dopamine receptor (Rattus norvegicus) (P61169 whole entry): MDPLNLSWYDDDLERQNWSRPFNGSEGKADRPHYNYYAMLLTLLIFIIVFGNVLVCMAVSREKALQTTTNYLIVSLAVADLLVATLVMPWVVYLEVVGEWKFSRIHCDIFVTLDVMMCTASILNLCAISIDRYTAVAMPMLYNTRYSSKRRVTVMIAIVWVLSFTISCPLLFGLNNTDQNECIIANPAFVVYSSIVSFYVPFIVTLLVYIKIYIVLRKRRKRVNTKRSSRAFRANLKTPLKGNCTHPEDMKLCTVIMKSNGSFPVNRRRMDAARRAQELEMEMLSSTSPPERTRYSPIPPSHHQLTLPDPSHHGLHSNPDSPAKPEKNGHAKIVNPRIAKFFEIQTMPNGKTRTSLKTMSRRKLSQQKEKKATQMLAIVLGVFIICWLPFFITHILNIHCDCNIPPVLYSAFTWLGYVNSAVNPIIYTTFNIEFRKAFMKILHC
Sequence of D(2) dopamine receptor (P61169 whole entry): as above

Compound: CCCN1CCC2=C(CCc3sc(N)nc32)C1
- ED50 (Mus musculus; [17]): 18.8 mg/kg
- IC50 (D(1A) dopamine receptor): 10 µM

Compound: CCCN1CCC2=C(C1)c1nc(N)sc1CC2
- IC50 (D(1A) dopamine receptor): > 10 µM

Compound: CCCN1CCC=C2c3nc(N)sc3CCCC21 (stereo not drawn)
- ED50 (Mus musculus; [17]): > 20 mg/kg
- ED50 (Rattus norvegicus [1]; [18]): > 30 mg/kg
- inhibition [2]: 18%

- IC50 (D(2) dopamine receptor): 574 nM
- IC50 (D(1A) dopamine receptor): 10 µM
Compound: CCCN1CCC=C(c2csc(N)n2)C1
- inhibition in vivo at 2.5 mg/kg (Rattus norvegicus [3]): 100%
- ED50 (Mus musculus; [17]): 4.3 mg/kg
- ED50 (Rattus norvegicus [4]): 3.1 mg/kg
- ED50 (Rattus norvegicus [5]): 1.3 mg/kg

Compound: CCCN1CC=C2c3nc(N)sc3CCC2C1 (stereo not drawn)
- ED50 (Mus musculus; [17]): > 30 mg/kg
- IC50 (D(1A) dopamine receptor): > 10 µM

Compound: CCCN1CCCC2c3nc(N)sc3CCCC21 (stereo not drawn)
- ED50 (Mus musculus; [17]): > 30 mg/kg
- inhibition [2]: 10%

Compound: CCCN1CCC=C2c3nc(N)sc3CCC21 (racemic)
- inhibition in vivo at 2.5 mg/kg (Rattus norvegicus [3]): 100%
- ED50 (Mus musculus; [17]): 9.4 mg/kg
- IC50 (D(1A) dopamine receptor): > 10 µM
- EPS MED [6]: >10 mg/kg
- ED50 (Rattus norvegicus [1]; [18]): 18.9 mg/kg
- Dose (Rattus norvegicus [7]): 5 mg/kg
- ED50 (Rattus norvegicus [8]): 4 mg/kg
- ED50 (Rattus norvegicus [9]; [19]): 0.9 mg/kg
- ED50 (Rattus norvegicus [10]; [19]): 14.5 mg/kg
- ED50 [11]: 11.2 mg/kg
- Control (Rattus norvegicus [12]): 63%

Compound: CCCN1CCCC(c2cccc(O)c2)C1 (single isomer, unassigned; (+))
- inhibition in vivo at 2.5 mg/kg (Rattus norvegicus [3]): 100%
- Reversal (Rattus norvegicus [13]): 58%
- ED50 (Rattus norvegicus [9]; [19]): 3 mg/kg
- ED50 (Rattus norvegicus [10]; [19]): 5.8 mg/kg

Compound: Nc1nc2c(s1)CCC1NCCCC21 (stereo in doubt; 26) [listing 1 of 2 here]
- ED50 (Mus musculus; [17]): > 30 mg/kg

Compound: Nc1nc2c(s1)CCC1NCCCC21 (stereo in doubt; 26) [listing 2 of 2 here]
- inhibition [2]: 14%

Compound: Nc1nc2c(s1)CCC1NCCCC21 (stereo in doubt; 27)
- inhibition [2]: 10%

Compound: CCCN1CCCC2c3nc(N)sc3CCC21 (stereo in doubt; 28) [listing 1 of 2 here]
- ED50 (Mus musculus): >30 mg/kg

Compound: CCCN1CCCC2c3nc(N)sc3CCC21 (stereo in doubt; 28) [listing 2 of 2 here]
- inhibition [2]: 16%

Compound: CCCN1CCCC2c3nc(N)sc3CCC21 (stereo in doubt; 29)
- inhibition in vivo at 2.5 mg/kg (Rattus norvegicus [3]): 94%
- IC50 (D(2) dopamine receptor): 1240 nM
- ED50 (Mus musculus): 7 mg/kg
- IC50 (D(1A) dopamine receptor): > 10 µM
- Reversal (Rattus norvegicus [13]): 100%

Compound: CCCN1CCC=C2c3nc(N)sc3CC[C@@H]21 (stereo in doubt; (+)-6)
- Inhibition (Rattus norvegicus [3]): 91%
- ED50 (Mus musculus): 3.7 mg/kg
- IC50 (D(1A) dopamine receptor): > 10 µM
- EPS MED [6]: >30 mg/kg
- ED50 (Rattus norvegicus [1]): 7 mg/kg
- Dose (Rattus norvegicus [7]): 2.5 mg/kg
- ED50 (Rattus norvegicus [8]): 1.3 mg/kg
- ED50 (Rattus norvegicus [9]): 0.3 mg/kg
- ED50 (Rattus norvegicus [10]): 6.8 mg/kg
- ED50 [11]: 8.3 mg/kg
- Control (Rattus norvegicus [14]): 52.4%

Compound: CCCN1CCC=C2c3nc(N)sc3CC[C@@H]21 (stereo in doubt; (-)-6)
- Inhibition (Rattus norvegicus [3]): 22%
- ED50 [15]: > 30 mg/kg
- ED50 (Mus musculus): 20.4 mg/kg
- Reversal (Rattus norvegicus [13]): 14%
- ED50 (Rattus norvegicus [1]): >30 mg/kg
- Dose (Rattus norvegicus [7]): 20 mg/kg
- ED50 (Rattus norvegicus [9]): 2.5 mg/kg
- ED50 (Rattus norvegicus [10]): >30 mg/kg
- Control (Rattus norvegicus [12]): 153.2%

Compound: CN1CCc2cccc3c2[C@H]1Cc1ccc(O)c(O)c1-3 [APOMORPHINE]
- inhibition in vivo at 0.25 mg/kg (Rattus norvegicus [16]): 100%
- ED50 (Mus musculus; [17]): 6.9 mg/kg
- ED50 (Rattus norvegicus [4]): > 30 mg/kg
- ED50 (Rattus norvegicus [9]; [19]): 0.03 mg/kg
- ED50 (Rattus norvegicus [10]; [19]): 0.07 mg/kg

Compound: CSc1ccc2c(c1)N(CCC1CCCCN1C)c1ccccc1S2 (stereo not drawn) [THIORIDAZINE]
- EPS MED [6]: <2.5 mg/kg
- ED50 [11]: 3.9 mg/kg
